# TDP2 inh = TDP2 (human) inhibition, absorbance primary screen; recombinant TDP2, T5PNP hydrolysis, p-nitrophenol absorbance 415 nm; inhibition, % at 12.8 µM; 370,000 tested, 0.34% active;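 active means inhibition above the mean of all tested compounds plus 3 SD, set per campaign, cut at about 25% in these data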
#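 Test system: human TDP2 enzyme; Input: 120 nM TDP2 per well; Buffer or medium: Mg2+-containing Tris-HCl buffer, pH 7.5; Reagent: 5 mM T5PNP; Dosing: 12.8 µM single point, 1% DMSO; Incubation: reaction 2 h, 37 °C; Detection: p-Nitrophenol epi absorbance; Read-out: % inhibition relative to enzyme-containing and enzyme-free wells; Replicates: single well per compound.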
# CASP6 VEID inh = caspase-6 (human) enzyme inhibition. P55212. purified caspase-6, Z-VEID-R110 cleavage fluorescence. inhibition, % at 12.5 µM. 350,000 tested, 0.53% active. AID 686996;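 active means mean inhibition across replicates at least about 35%, with every replicate also reaching that limit, limit read from the data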
# Target sequence (P55212 24-179 limits assumed): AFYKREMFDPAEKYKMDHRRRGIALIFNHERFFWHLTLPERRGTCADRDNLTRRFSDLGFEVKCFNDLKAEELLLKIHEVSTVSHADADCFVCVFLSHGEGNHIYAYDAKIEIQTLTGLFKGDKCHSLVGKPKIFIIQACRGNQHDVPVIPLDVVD
# Target sequence (P55212 194-293 limits assumed): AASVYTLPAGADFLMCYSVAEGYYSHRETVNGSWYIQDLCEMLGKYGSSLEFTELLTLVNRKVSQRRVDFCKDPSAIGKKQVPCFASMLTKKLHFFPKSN
# UHRF1 MBD2 ctr = UHRF1 methyl-DNA binding inhibition. UHRF1 binding to methylated oligo, TR-FRET. inhibition, % at 4.4 µM. 370,000 tested, 0.75% active. AID 687016; in the data active means inhibition above about 21%;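 further: UHRF1 SRA domain binding a hemimethylated CpG hairpin DNA probe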
# NSD2 HMT inh = blocks human histone methyltransferase NSD2; O96028; NSD2 peptide methylation, AlphaScreen, 120 min; inhibition, % at 12.5 µM; 310,000 tested, 0.54% active; AID 743445; in the data active means inhibition above about 50%
# MBD2 inh = inhibitors of human MBD2 binding to methylated oligonucleotide | Q9UBB5 | TR-FRET | inhibition, % at 4.4 µM | 370,000 tested, 0.31% active; in the data active means inhibition above about 13%
# Target sequence (Q9UBB5 whole entry, looked up): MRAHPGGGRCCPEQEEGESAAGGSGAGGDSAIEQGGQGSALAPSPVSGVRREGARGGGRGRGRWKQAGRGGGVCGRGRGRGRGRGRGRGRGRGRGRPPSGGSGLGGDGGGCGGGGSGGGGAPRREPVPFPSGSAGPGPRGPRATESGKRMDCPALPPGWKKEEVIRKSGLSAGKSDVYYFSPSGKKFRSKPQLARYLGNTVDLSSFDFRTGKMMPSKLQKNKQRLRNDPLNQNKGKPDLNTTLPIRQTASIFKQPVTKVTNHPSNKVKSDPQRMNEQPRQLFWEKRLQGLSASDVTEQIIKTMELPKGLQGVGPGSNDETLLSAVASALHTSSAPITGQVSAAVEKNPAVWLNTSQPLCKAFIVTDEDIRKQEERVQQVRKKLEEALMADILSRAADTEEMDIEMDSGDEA
# LEDGF integ inh = blocks HIV-1 LEDGF/p75-dependent DNA integration; inhibition, % at 3.7 µM; 370,000 tested, 0.64% active; TR-FRET IN-LEDGF/p75 DNA integration, Eu/Cy5;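 active means inhibition above the screen-wide mean plus 3 SD, cut at about 13% in these data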;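 further: signal is the Cy5 over europium emission ratio at 671 and 618 nm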
# IN multimer up = counter-screen for LEDGF/p75 integration inhibitors: HIV-1 integrase multimerization activators; AID 1053131; activation, % at 7.7 µM; shares compounds with LEDGF integ inh; TR-FRET HIV-1 integrase multimerization, biochemical; 2,000 tested, 17% active; in the data active means activation above about 8.9%
# TRFRET interf = optically interferes with TR-FRET readout in LEDGF counter-screen; shares compounds with LEDGF integ inh; TR-FRET optical interference counterscreen, HIV-1 IN multimerization; inhibition, % at 7.7 µM; 2,000 tested, under 10 active; AID 1053135;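 active means inhibition above the mean over all tested compounds plus 3 SD, which no compound reached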
# IN-LEDGF confirm = confirmation of HIV-1 LEDGF/p75-dependent integration inhibitors. shares compounds with LEDGF integ inh. AID 1053136. TR-FRET LEDGF/p75-dependent HIV-1 integration, biochemical. inhibition, % at 3.7 µM. 2,000 tested, 36% active; in the data active means inhibition above about 14%
# Hits are given with their value; i = inactive; nt = no result given. In the library only some 1.9% were active in any assay of this set; here they are far more common.
SMILES,TDP2 inh,CASP6 VEID inh,UHRF1 MBD2 ctr,NSD2 HMT inh,MBD2 inh,LEDGF integ inh,IN multimer up,TRFRET interf,IN-LEDGF confirm
Cc1ccc(N2C(=O)NC(=O)/C(=C\C=C\c3ccco3)C2=O)cc1C,i,38,i,65,i,29,i,i,34
O=S(=O)(c1cc(Cl)cc(Cl)c1)N1Cc2cc(-c3cccc(F)c3)ccc2-n2nncc2C1,i,i,i,nt,i,i,nt,nt,nt
CCN(CC)C(=O)Cn1cc(/C=C2\C(=O)NC(=O)N(c3ccccc3F)C2=O)c2ccccc21,i,i,i,i,i,18,i,i,i
COc1ccc2c(c1)NP(=S)(c1ccccc1)N2C (stereo not given),i,i,i,i,i,18,i,i,i
O=C(Cc1ccccc1)N1CCCCN2[C@H](CO)[C@@H](c3ccc(C#Cc4ccccc4)cc3)[C@@H]2C1,nt,i,nt,nt,nt,nt,nt,nt,nt
O=C(Cc1ccccc1)N1CCCCN2[C@H](CO)[C@H](c3ccc(C#CC4(O)CCCC4)cc3)[C@@H]2C1,nt,i,nt,nt,nt,nt,nt,nt,nt
N#Cc1c(/N=C/c2c(O)n(Cc3ccco3)c(=O)[nH]c2=O)sc2c1CCCC2,i,nt,46,i,i,34,i,i,i
O=C1NC(=O)N(c2ccccc2)C(=O)/C1=C/C=C/c1ccco1,i,i,i,nt,i,28,i,i,19
COC(=O)[C@H]1[C@H](CO)[C@H]2Cn3c(ccc(-c4ccccc4)c3=O)[C@@H]1N2CCc1ccccc1,nt,i,nt,nt,nt,nt,nt,nt,nt
CCN(CC)c1ccc(N=Cc2c(O)n(Cc3ccco3)c(=O)[nH]c2=O)cc1,i,i,i,i,i,57,i,i,i
O=C(c1cc(-c2ccc(Cl)cc2)n(-c2ccc(Cl)cc2Cl)n1)N1CCOCC1,i,nt,i,i,i,26,i,i,i
Cc1c(OC(=O)N(C)C)ccc2c1O/C(=C\c1ccco1)C2=O,i,i,i,i,i,18,i,i,i
O=C(OCc1ccccc1)N1CCC2CC1c1cc(N3Cc4ccccc4-n4nncc4C3)ccc12 (stereo not given),i,i,i,nt,i,26,i,i,i
CN(C)CCN=Cc1c(O)n(Cc2ccco2)c(=O)[nH]c1=O,i,nt,i,i,i,i,nt,nt,nt
O=C(Cc1ccncc1)N1CCCCN2[C@H](C1)[C@H](c1ccc(C#CC3(O)CCCC3)cc1)[C@@H]2CO,nt,i,nt,nt,nt,nt,nt,nt,nt
COC(=O)[C@@H]1[C@@H](CO)[C@@H]2Cn3c(ccc(/C=C/c4ccccc4)c3=O)[C@H]1N2C(=O)C1CC1,nt,i,nt,nt,nt,nt,nt,nt,nt
COC(=O)[C@@H]1[C@@H](CO)[C@@H]2Cn3c(ccc(-c4cccc(F)c4)c3=O)[C@H]1N2Cc1ccncc1,nt,i,nt,nt,nt,nt,nt,nt,nt
COc1ccc(CC2=NCCc3cc(OC)c(OC)cc32)cc1OC,31,nt,21,nt,i,27,i,i,i
CN(C)Cc1c[nH]c2ccc([N+](=O)[O-])cc12,i,i,i,i,i,i,nt,nt,nt
CC[C@@H](CO)NC(=O)[C@@H]1C=C2c3cccc4[nH]cc(c34)C[C@H]2N(C)C1,i,62,i,nt,i,14,i,i,17
COc1ccc(-n2c(Cc3ccccc3)nc3ccccc3c2=O)cc1,i,i,i,i,i,i,nt,nt,nt
O=C(Cc1ccccn1)N1CC2(C1)[C@H](c1ccccc1)[C@@H](CO)N2Cc1ccccn1,nt,i,nt,nt,nt,nt,nt,nt,nt
Oc1ccc(C[C@H]2NCCc3cc(O)c(O)cc32)cc1O,i,i,30,i,i,55,18,i,30
Fc1cccc(-c2ccc3c(c2)CN(c2cccc(Cl)c2)Cc2cnnn2-3)c1,i,i,i,nt,i,34,i,i,20
Cc1ccc(-n2c(C)cc(/C=C3/C(=O)NC(=O)N(Cc4ccco4)C3=O)c2C)cc1,i,nt,i,i,i,28.4,nt,nt,nt
SMILES,TDP2 inh,CASP6 VEID inh,UHRF1 MBD2 ctr,NSD2 HMT inh,MBD2 inh,LEDGF integ inh,IN multimer up,TRFRET interf,IN-LEDGF confirm
COC(=O)[C@H]1[C@H](CO)[C@H]2Cn3c(ccc(C4=CCCC4)c3=O)[C@@H]1N2Cc1ccccn1,nt,i,nt,nt,nt,nt,nt,nt,nt
Cc1cccc(N2C(=O)NC(=O)/C(=C\C=C\c3ccco3)C2=O)c1,i,i,i,nt,i,31,i,i,28
O=C(Cc1ccccn1)N1CCCCN2[C@@H](CO)[C@H](c3ccc(-c4ccccc4)cc3)[C@@H]2C1,nt,i,nt,nt,nt,nt,nt,nt,nt
CN(C)C(=O)Oc1ccc(Cl)c2ccccc12,i,nt,i,i,i,i,nt,nt,nt
CCC(CO)NC(=O)C1C=C2c3cccc4[nH]cc(c34)CC2N(C)C1 (stereo not given),i,48,i,nt,i,21,i,i,i
CN1C[C@H](CO)C[C@@H]2c3cccc4[nH]cc(c34)C[C@H]21,i,i,i,i,i,i,nt,nt,nt
CCN(CC)c1ccc(N=Cc2c(O)n(-c3cc(OC)ccc3OC)c(=O)[nH]c2=O)cc1,i,nt,i,i,i,16,i,i,i
O=C(Cc1ccccc1)N1CCCCN2[C@H](CO)[C@@H](c3ccc(C#Cc4ccccc4)cc3)[C@H]2C1,nt,54.1,nt,nt,nt,nt,nt,nt,nt
CN(C)CC#Cc1ccc([C@@H]2[C@H]3CN(C(=O)Cc4ccccn4)CCCCN3[C@H]2CO)cc1,nt,i,nt,nt,nt,nt,nt,nt,nt
Oc1ccc(CC2CC3CCN2CC3)cc1O (stereo not given),i,nt,i,i,i,i,nt,nt,nt
CC=Cc1ccc2n(c1=O)C[C@H]1[C@H](CO)[C@@H](C(=O)OC)[C@@H]2N1C(=O)CC1CC1 (mixture of isomers),nt,i,nt,nt,nt,nt,nt,nt,nt
CN1C(=O)C(C2CCCCC2)C(=O)N(C)C1=O,i,i,i,i,i,55,i,i,i
O=C(O)C[C@@H]1CC[C@H]2NC[C@H](O)COC[C@@H]2O1,nt,i,nt,nt,nt,nt,nt,nt,nt
Fc1ccc(N2Cc3ccccc3-n3nncc3C2)cc1,i,i,i,nt,i,21,i,i,19
COc1cc(C2c3cc(O)c(OC)cc3CC3C(=O)OCC32)ccc1O (stereo not given),i,i,i,nt,i,14,i,i,i
CC(C)(C)C(=O)N1Cc2cc(-c3ccccc3)ccc2-n2nncc2C1,i,i,i,nt,i,15,i,i,i
O=c1[nH]c(=O)n(Cc2ccco2)c(O)c1/C=N/N1CCCCCC1,i,i,i,i,i,i,nt,nt,nt
CN(C)c1ccc(/C=C/C=C2/C(=O)NC(=O)N(c3ccccc3)C2=O)cc1,i,i,i,i,i,i,nt,nt,nt
CCN(CC)C(=O)N[C@H]1C[C@@H]2c3cccc4[nH]cc(c34)C[C@H]2N(C)C1,i,i,i,nt,i,i,nt,nt,nt
CN1C(=O)C(=Cc2cn(CC#N)c3ccccc23)C(=O)N(C)C1=O,i,i,i,i,i,16,i,i,i

# Screens: PubChem BioAssay, several laboratories
